Measurements from different studies.
Target: Serine/threonine-protein kinase MARK1 (MARK1, Homo sapiens, UniProt Q9P0L2)

For CNCc1ccccc1-c1csc([C@H](C)Nc2nc(C)nc3cc(OC)c(OC)cc23)c1, the remaining binding was 100% (cell-free assay, competition with immobilised ligand; 1 µM).
The remaining binding of COc1ccnn2ncc(-c3ccnc(N(C)C)n3)c12 is reported as 97% (binding; 1 µM).
Cn1cc(Cl)c2c(Oc3c(F)cc(Nc4cc(Cl)nc(N)n4)cc3F)ccnc21 has a remaining binding of 100% (cell-free assay, competition with immobilised ligand; 0.1 µM).
C[C@H]1CCN(c2nccc(-c3cnn4ncccc34)n2)C1 has a remaining binding of 92% (binding; 1 µM).
Cn1nc(C(=O)NCc2ccc(C(=O)O)cc2)cc1-c1ccc2[nH]ccc2c1 gave a remaining binding of 100% (cell-free assay, competition with immobilised ligand; 0.1 µM).
O=C(c1ccc(Nc2ncc(Cl)c(-c3cc4ccccc4s3)n2)cc1)N1CCC(N2CCCC2)CC1 gave a remaining binding of 27% (binding, competition with immobilised ligand; 1 µM).
COc1cc(-c2cn(C3CCc4c(F)cccc4N(CC(F)(F)F)C3=O)nn2)ccc1-n1cnc(C)c1 (stereo not shown) has a remaining binding of 100% (cell-free assay, competition with immobilised ligand; 1 µM).
CNC(=O)[C@@H]1CC[C@@H](n2c(-c3ccc4cnccc4c3)nc3ccc(C(=O)NCc4cccc(C(N)=O)c4)cc32)C1 has a remaining binding of 94% (binding, competition with immobilised ligand; 1 µM).
O=C(NCCCN1CCOCC1)c1ccc(Nc2nccc(-c3cc4ccccc4s3)n2)cc1 has a remaining binding of 66% (binding, competition with immobilised ligand; 1 µM).
For CN(C)C(=O)Cn1cc(-c2nc([C@@](C)(c3ccc(-c4cnc(N)nc4)cc3)C3CC3)no2)cn1, the remaining binding was 92% (cell-free assay, competition with immobilised ligand; 1 µM).
F[C@@H]1CCN(c2nccc(-c3cnn4ncccc34)n2)C1 gave a remaining binding of 100% (binding; 1 µM).
With Nc1ncc2c(n1)-c1c([nH]c3ccc(C#CC4CC4)cc13)CCCC2 the remaining binding was 98% (binding, competition with immobilised ligand; 1 µM).
COc1cnc(Nc2cccc(S(N)(=O)=O)c2)nc1N1CCN(c2ccccc2)CC1 gave a remaining binding of 100% (binding, competition with immobilised ligand; 1 µM).
The remaining binding of CCN1CCN(Cc2ccc(C(=O)Nc3ccc(C)c(Oc4ccc5c(c4)CC(=O)N5)c3)cc2C(F)(F)F)CC1 is reported as 100% (binding, competition with immobilised ligand; 1 µM).
For CC(C)(O)c1cncc(-c2nc3ccc(F)cc3n2C2CC2)c1, the remaining binding was 100% (cell-free assay, competition with immobilised ligand; 1 µM).
With CN(c1nccc(-c2cnn3ncccc23)n1)C1CC1 the remaining binding was 83% (binding; 1 µM).
O=C(Nc1c[nH]nc1C(=O)NC1CCNCC1)c1cc(F)cc(F)c1 gave a remaining binding of 100% (binding, competition with immobilised ligand; 1 µM).
N[C@@H]1CCN(c2nccc(-c3cnn4ncccc34)n2)C1 gave a remaining binding of 100% (binding; 1 µM).
For Cc1nc(Cc2cccc(C(F)(F)F)c2)sc1-c1ccc(C(N)=O)nc1, the remaining binding was 90% (cell-free assay, competition with immobilised ligand; 1 µM).
COc1ncc2cc3ccccc3nc2c1C#N gave a remaining binding of 65% (cell-free assay, competition with immobilised ligand; 5 µM).
For Cc1cnn2ncc(-c3ccnc(N(C)C)n3)c2c1, the remaining binding was 98% (binding; 1 µM).
O=C(c1ccc(Nc2ncc(Cl)c(-c3ccc(Cl)s3)n2)cc1)N1CCC(N2CCCC2)CC1 gave a remaining binding of 24% (binding, competition with immobilised ligand; 1 µM).
